SR-BI HDL uptake = inhibitors of mouse SR-BI mediated HDL lipid uptake; 0.96% of 320,000 active; AID 488896; ldlA[mSR-BI] CHO cells, DiI-HDL uptake fluorescence, 3 h; inhibition, % at 12.5 µM;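 active means mean replicate inhibition of at least 70% and a set share of replicates each scoring 70 or more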;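 further: 0% = median of neutral control wells and 100% = median of positive control wells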
Target sequence (Q61009 whole entry, looked up): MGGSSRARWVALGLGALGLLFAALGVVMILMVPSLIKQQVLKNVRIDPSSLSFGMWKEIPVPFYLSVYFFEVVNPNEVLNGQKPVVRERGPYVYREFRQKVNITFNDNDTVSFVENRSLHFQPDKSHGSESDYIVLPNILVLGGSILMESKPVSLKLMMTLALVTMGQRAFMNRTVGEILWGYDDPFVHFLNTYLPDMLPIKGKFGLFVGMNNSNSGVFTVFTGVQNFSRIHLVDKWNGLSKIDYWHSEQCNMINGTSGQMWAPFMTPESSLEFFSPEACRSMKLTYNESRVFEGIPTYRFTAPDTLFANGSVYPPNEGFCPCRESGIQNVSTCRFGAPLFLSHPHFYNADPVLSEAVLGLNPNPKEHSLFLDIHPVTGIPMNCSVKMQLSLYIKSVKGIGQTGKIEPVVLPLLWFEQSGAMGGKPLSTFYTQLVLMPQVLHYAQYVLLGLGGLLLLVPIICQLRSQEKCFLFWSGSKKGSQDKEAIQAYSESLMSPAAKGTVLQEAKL
CAL PDZ FP-1 = human CAL PDZ-peptide interaction inhibition; purified CAL PDZ, TMR-peptide fluorescence polarization, 1 h; inhibition, % at 20 µM; 0.02% of 330,000 active;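 active means highest replicate inhibition of at least 40%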;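 further: plate controls were DMSO neutral control wells for no effect and unlabeled competitor peptide control wells for full effect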
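Test system: purified CerCALP PDZ construct; Compound dosing: one concentration, 20 µM compound; Also added: TMR-labelled reporter peptide T*-PRC34 bound in PDZ groove; Read-out: inhibition from polarization loss; Controls: unlabelled peptide and DMSO controls; Signal: FP readout, S and P plane fluorescence; Incubation: 1 h at RT.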
ARNT TACC3 PPI = disruptors of human ARNT/TACC3 interaction | Q9Y6A5 | AlphaScreen His-ARNT PAS-B/GST-TACC3 binding, luminescence; TACC3 fragment carries E629A point mutation | inhibition, % at 9.99 µM | 0.66% of 390,000 active;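 active means mean inhibition of replicates at least 50% and at least half of replicates each reaching 50%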;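 further: 0% = complete ARNT plus TACC3 wells and 100% = ARNT alone without TACC3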
SR-BI DiI-HDL act = activators of SR-BI mediated HDL lipid uptake. activation, % at 12.5 µM. 0.096% of 320,000 active. CHO ldlA[mSR-BI] cells, DiI-HDL uptake fluorescence, 3 h; 100 = double the neutral-control signal;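 active means mean replicate activation of at least 60% and every replicate at or above 60%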;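 further: 0% = median plate neutral-control signal and 100% = twice that signal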
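Test system: SR-BI-overexpressing, LDLR-lacking CHO cells; Also added: labelled HDL, 10 µg/mL; Measured by: bottom-read cell fluorescence after medium removal, ex 550/em 595 nm; Timing: 3 h uptake period with compound, 37 °C; Buffer or medium: F12, 0.5% BSA, 25 mM HEPES; Doses: single compound concentration, delivered by pin transfer.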
miR-122 sensor = inhibitors of miR-122 in Huh7 cells; 0.3% of 340,000 active; Huh7 miR-122 Renilla luciferase sensor, 48 h; neutral wells = 0, positive control = 100; AID 602342; activation (reporter increase), % at 12.5 µM;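 active means mean replicate activation score at least 90 and every replicate individually at or above 90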;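 further: higher luciferase means less miR-122 activity so hits act as miR-122 inhibitors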
CAL PDZ FP-2 = CAL PDZ (human) peptide binding inhibition; inhibition, % at 24.9 µM; purified CAL PDZ, TMR-peptide fluorescence polarization, 1 h; 0.92% of 300,000 active; Q9HD26;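 active means mean inhibition of at least 30% with at least half of replicates also reaching 30%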;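 further: 0% = DMSO neutral control and 100% = excess unlabeled competitor peptide PRC23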
DiI quench = quenches DiI-HDL fluorescence, an SR-BI assay artifact. shares compounds with SR-BI HDL uptake. cell-free DiI-HDL fluorescence quenching, 30 min. AC50, µM (doses to about 35 µM), for inactives: top-dose activity change, negative = quenching. 20% of 470 active. AID 540326;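 active means quenching, a falling signal, with AC50 below a set limit tied to the top valid dose, actives reach about 32 µM in these data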
Starred values were filed as active, the others as inactive; ? = inconclusive; · = no result shown; [ ] = another dose, or the depositor's remark. An excerpt weighted towards active compounds, which were near 2.1% of everything screened.

SMILES	SR-BI HDL uptake	CAL PDZ FP-1	ARNT TACC3 PPI	SR-BI DiI-HDL act	miR-122 sensor	CAL PDZ FP-2	DiI quench
CN(Cc1ccc(OC(F)F)cc1)C(=O)c1ccccc1Sc1ccccc1C#N	85*	-2	-3	-85	·	·	-4%
O=C(N/N=C/c1ccc(O)c(Br)c1)c1cc2c(ccc3ccccc32)o1	31	-2	·	-31	·	-1	·
Cc1ccccc1NCc1ccc(O)c2ncccc12	-21	-3	-129	21	-12	-1	·
Cn1nc(-c2ccc(Cl)cc2)c2cc(C(=O)NCCCN3CCOCC3)sc21	72*	-13	31	-72	7	9	1%
CC1CC2(C)Oc3ccccc3C3OCC1(CO)C(C)C32 (stereo not drawn)	-48	-2	1	48	-1	-2	·
Cc1cc2oc(=O)cc(CN3CCN(C/C=C/c4ccccc4)CC3)c2cc1O	76*	-1	14	-76	3	3	-7%
COc1ccccc1C(=O)Nc1ccc(Br)c2cccnc12	44	0	-3	-44	-2	2	·
CN(C)CC(=O)Nc1ccc2c(c1)[C@@H]1C[C@H](CC(=O)NCc3cc(F)ccc3F)O[C@@H](CO)[C@@H]1O2	·	·	-1	·	3[16.7 µM]	·	·
Cc1noc(C)c1S(=O)(=O)Nc1ccc2c(c1)C(=O)N([C@@H](C)CO)C[C@@H](C)[C@@H](CN(C)C(=O)Nc1ccc(C(F)(F)F)cc1)OCCCC[C@H](C)O2	·	·	-4	·	-7[16.7 µM]	·	·
COc1ccc(OC(=O)N(C)C[C@H]2OCc3cn(nn3)CCCC(=O)N([C@@H](C)CO)C[C@H]2C)cc1	·	·	-7	·	1[16.7 µM]	·	·
CCn1c(COc2c(C)cccc2C)nnc1SCC(=O)N1CCN(c2ccccc2)CC1	79*	0	9	-79	0	-4	-3%
COc1cc(CNCc2ccccn2)ccc1OCc1ccc(Cl)c(Cl)c1	32	-2	42	-32	1	6	·
COc1cccc(/C=N/NC(=O)c2c(C)nc3ccc(Cl)cn23)c1O	120*	0	12	-121	·	62*	·
CCOC(=O)N1CCC(NC(=O)c2ccc3c(c2)N(Cc2ccc(F)cc2)CCS3)CC1	72*	0	·	-72	-4	4	-11%
O=C(NCc1ccccc1Cl)C1CCN(C(=O)c2sccc2-n2cccc2)CC1	?	0	-3	-73	-7	·	-1%
C/C=C/c1cnc2c(c1)C(=O)N([C@@H](C)CO)C[C@H](C)[C@H](CN(C)S(=O)(=O)c1ccccc1)O2	·	·	-1	·	1[16.7 µM]	·	·
CNC(=S)N/N=C/c1ccc(-c2cccc(C(=O)O)c2)o1	·	-2	7	·	·	-3	·
C[C@@H]1CCCCO[C@@H](CN(C)C(=O)Nc2cccc3ccccc23)[C@H](C)CN([C@H](C)CO)C(=O)c2cc(NC(=O)Nc3ccc4c(c3)OCO4)ccc2O1	·	·	-4	·	-4[16.7 µM]	·	·
CC(=O)NC(c1ccccc1)c1cc(Cl)c2cccnc2c1O (stereo not drawn)	-45	-1	38	45	·	-6	·
COCCOC(=O)c1[nH]c2c(c1C)C(=O)CC(c1ccco1)C2 (stereo not drawn)	?	-2	-5	-72	36	·	-2%
COc1ccc(C2/C=C\CN(S(=O)(=O)c3ccc(C)cc3)CC(=O)N2Cc2ccc(F)cc2)cc1 (stereo not drawn)	86*	0	1	-86	5	-3	-6%
C[C@H]1CN([C@@H](C)CO)C(=O)Cc2cc(NC(=O)Nc3ccc(C(F)(F)F)cc3)ccc2O[C@@H]1CN(C)Cc1ccc(-c2ccccc2)cc1	·	·	4	·	-12[16.7 µM]	·	·
CCCC(C)NS(=O)(=O)c1ccccc1 (stereo not drawn)	13	-2	-23	-13	7	-4	·
COc1ccc(NC(=O)c2ccc3c(c2)CCN3S(=O)(=O)c2ccccc2)cc1	81*	-2	-5	-81	28	18	-3%
